Reference: the RNAGym collection of RNA variant scans (doi:10.1126/science.aae0568)
Fewer inactive variants are shown than the library holds.

B1: tRNA (parent)
chain: GUUCCGUUGGCGUAAUGGUAACGCGUCUCCCUCCUAAGGAGAAGACUGCGGGUUCGAGUCCCGUACGGAACG

Variants of: B1
Test: yeast fitness relative to wild type (ratio to wild type); higher = fitter; tRNA-Arg(CCU), competitive growth, 37 C, YPD
Procedure, shortened: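 Amplicons of the tRNA-Arg(CCU) gene were sequenced, 100-nucleotide paired-end, from the start population and from each end population of a pooled yeast competition. The competition, in six parallel replicates, lasted 24 hours in YPD at 37°C. Fitness relative to wild type was calculated from changes in genotype frequencies. Genotypes had to have ≥ 100 starting reads, and estimates < 0.5 were set to 0.5.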

Row | Variant | yeast fitness
1 | GUUCGGUUGGCGUAAUGGUAACGCGCCUCCCUCCUAAGGAGAAAACUGCGGGUUCGAGUCCCGUACGGAACG [C5G U26C G44A] | 0.529
2 | GUUCGGUUGGCGUAAUGGUAACGCGUCUCCCACUUAAGGAGAAGACUGCGGGUUCGAGUCCCGUACGGAACG [C5G U32A C34U] | ≤ 0.5
3 | GUUCGGUUGGCGUAAUGGUAACGCGUCGCCCUCCUAACGAGAAGACUGCGGGUUCGAGUCCGGUAUGGAACG [C5G U28G G38C C62G C66U] | ≤ 0.5
4 | GUUCGGUUGGCGUAAUGGUAACGCGUCUCCCUCCAAAGGAGAAGACUGCGGGUUCGAGUCCCCUACGGAACG [C5G U35A G63C] | ≤ 0.5
5 | GUUCGGUUGGCGUAAUGGUAACGCGUCACCCUCCUAAGGAGAAGACUGCGGGUUCGCGUCCCGUAGGGAACG [C5G U28A A57C C66G] | ≤ 0.5
6 | GUUCGGUUGGCGUAAUGGUAACGCGUCCCCCUCCUAAGGAGAAGACUGCGGGUUCGAGUCCCGUACGGAGCG [C5G U28C A70G] | 0.641
7 | GUUCGGUUGGCGUAAUGGUAACGCGCCUCCCUCCUAAGGAGAAAACUGCGGGUUCGAGUCCCGUACGGUACG [C5G U26C G44A A69U] | ≤ 0.5
8 | GUUCGGUUGGCGUAAUGGUAACGCGGCUCCCUCCUAAGGAGAAGACUGCGGGUUCGAGUCCCGUACGGAACG [C5G U26G] | 0.625
9 | GUUCGGUUGGCGUAAUGGUAACGCGUCGCCCUCCUAAGGAGAAGACUGCGGGUUCGAGUCCCGUACGGAACG [C5G U28G] | 0.699
10 | GUUCGGUUGGCGUAAUGGUAACGCGUCUCCCUCCGAAGGAGAAGACUGAGGGUUCGAGUCCCGUACGGAACG [C5G U35G C49A] | ≤ 0.5
11 | GUUCGGUUGGCGUAAUGGUAACGCGUCGCCCUCCUAAGGAGAAGACUGCGGGUUCGACUCCUCGACGGAACG [C5G U28G G58C C62U G63C U64G] | 0.628
12 | GUUCGGUUGGCGUAAUGGUAACGCGGCUCCCUCCUCAGGAGAAGACUGCGGGUUCGAGUCCCGUAAGGAACG [C5G U26G A36C C66A] | ≤ 0.5
13 | GUUCGGUUGGCGUAAUGGUAACGCGCCUCCCUCCUAAGGAGAAGCCUGCGGGUUCGAGUCCCAUACGGAACG [C5G U26C A45C G63A] | ≤ 0.5
14 | GUUCGGUUGGCGUAAUGGUAACGCGUCUCCCUCCAAAGGAGAACACUGCGGGUUCGAGUCCCGUAUUGAGCG [C5G U35A G44C C66U G67U A70G] | 0.542
15 | GUUCGGUUGGCGUAAUGGUAACGCGCCUCCCUCCUAAGGAGAAGACUGCGGGUUCGAGUCCCGUUCGGAACG [C5G U26C A65U] | 0.67
16 | GUUCGGUUGGCGUAAUGGUAACGCGCCUCCCUCCUAAGGAGAAAACUGCGGGUUCGAGUCCAGUACGGAACG [C5G U26C G44A C62A] | ≤ 0.5
17 | GUUCGGUUGGCGUAAUGGUAACGCGCCUCCCUCGUAAGGAGAAGACUGCGGGUUAGAGUCCCGUACGGUACG [C5G U26C C34G C55A A69U] | ≤ 0.5
18 | GUUCGGUUGGCGUAAUGGUAACGCGUCUCCCUCCGAGGGAGAAGACUGCGGGUUCGAGUCCCGUACGGAACG [C5G U35G A37G] | 0.536
19 | GUUCGGUUGGCGUAAUGGUAACGCGUCUCCCUCCAAAGGAGAAGACUGCGGGUUCGAGUACCGUACGGAACG [C5G U35A C60A] | ≤ 0.5

Row | Variant | yeast fitness
20 | GUUCGGUUGGCGUAAUGGUAACGCGUCUCCCCCCUAAGGAGAAGACUGCGGGUUCGACUCCCGUACGGAACG [C5G U32C G58C] | 0.665
21 | GUUCGGUUGGCGUAAUGGUAACGCGUCUCCCUCCCAAGGAGAAGACUGCGGGUUCGAGUCCCGUACGGCACG [C5G U35C A69C] | 0.551
22 | GUUCGGUUGGCGUAAUGGUAACGCGUCUCCCUCCUAAGGAGAAGACAGCGGGUUAGAGUCCCGUACGGAACG [C5G U47A C55A] | 0.637
23 | GUUCGGUUGGCGUAAUGGUAACGCGCCUCUCUCCUAAGGAGAAGACUGUGGGUUCGAGUCCCGUACGGUACG [C5G U26C C30U C49U A69U] | ≤ 0.5
24 | GUUCGGUUGGCGUAAUGGUAACGCGUCUCCCCCCUAAGGAGAAGACUGCGGGUUCGAGUCCCGUACGGAACG [C5G U32C] | 0.946
25 | GUUCGGUUGGCGUAAUGGUAACGCGCCUCCCUCCUAAGGAGAAAACUGCGGGUUCGAGUCCCGUACGGAUCG [C5G U26C G44A A70U] | 0.546
26 | GUUCGGUUGGCGUAAUGGUAACGCGUCUCCCACCUAAGGAGAAGACUGCGGGUUCGGGUCCCGUACGGAACG [C5G U32A A57G] | 0.549
27 | GUUCGGUUGGCGUAAUGGUAACGCGUCUCCCUCCCAAGGAGAAGACUCCGGGUUCGAGUCCCGUACGGAACG [C5G U35C G48C] | 0.571
28 | GUUCGGUUGGCGUAAUGGUAACGCGCCUCCCACCUAAGGAGAAGACUGCGGGUUCGAGUCCCGUACGGAACG [C5G U26C U32A] | 0.604
29 | GUUCGGUUGGCGUAAUGGUAACGCGUCUCCCUCCCAAGGAGAAGACUGCGGGUUCGAGUCCCGUACGGAACG [C5G U35C] | 0.71
30 | GUUCGGUUGGCGUAAUGGUAACGCGUCUCCCUCCAAAGGAGAAGACUGCGAGUUCGAGUCCCGUACGGAACG [C5G U35A G51A] | ≤ 0.5
31 | GUUCGGUUGGCGUAAUGGUAACGCGUCUCCCUCCACAGGAGAAGACUGCGGGUUAGAGUCCCGUACGGAACG [C5G U35A A36C C55A] | ≤ 0.5
32 | GUUCGGUUGGCGUAAUGGUAACGCGUCUCCCUCCGAAGGAGAAGACUGAGGGUUCAAGUCCCGUACGGAACG [C5G U35G C49A G56A] | ≤ 0.5
33 | GUUCGGUUGGCGUAAUGGUAACGCGCCUCCCUCCUAAGGAGAAGACUGCGGGUUCGAGUCCCGUACGGCACG [C5G U26C A69C] | 0.617
34 | GUUCGGUUGGCGUAAUGGUAACGCGUCUCCCUCCCAAGGAGAAGACUGCCGGUUCAAGUCCCGUACGGAUCG [C5G U35C G50C G56A A70U] | ≤ 0.5
35 | GUUCGGUUGGCGUAAUGGUAACGCGUCGCCCUCCUAACGAGAAGACUGCGGGUUCGAGUCCGGUACGGAACG [C5G U28G G38C C62G] | ≤ 0.5
36 | GUUCGGUUGGCGUAAUGGUAACGCGUCUCCCCCCUAACGAGAAGACUGCGGGUUCGAGUCCCGUACGGAACG [C5G U32C G38C] | 0.534
37 | GUUCGGUUGGCGUAAUGGUAACGCGUCUCCCACCUAAGGAGAAGACUGCGGGUUCGAGUCCUGUACGGAACG [C5G U32A C62U] | 0.532
38 | GUUCGGUUGGCGUAAUGGUAACGCGUCUCCCACCUAAGGAGAAGACUGCGGGUUCGAGUCCGGUACGGAACG [C5G U32A C62G] | ≤ 0.5
